{"source": "ChEMBL document CHEMBL1165899", "about": "“Synthesis and antitumor evaluation of novel cyclic arylsulfonylureas: ADME-T and pharmacophore prediction” (2010)", "format_in_all_cases": "functional", "key": {"M14": {"test_system": "M14", "assay": "Growth inhibition of human M14 cells at 10 uM after 48 hrs by sulforhodamine B assay relative to control", "details": "M14, 48 h, read-out: GI"}, "LOX IMVI": {"test_system": "LOX IMVI", "assay": "Growth inhibition of human LOXIMVI cells at 10 uM after 48 hrs by sulforhodamine B assay relative to control", "details": "read-out: GI"}, "UO-31": {"test_system": "UO-31", "assay": "Growth inhibition of human UO31 cells at 10 uM after 48 hrs by sulforhodamine B assay relative to control", "details": "UO-31, 48 h, read-out: GI", "outline": "(§1)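 NCI 60-cell-line single-dose screen at 10 µM. Cells were plated at 5000–40,000 cells/well according to doubling time, in medium with 2 mM L-glutamine, and held 24 h at 37 °C, 5% CO₂, 100% humidity before drug. Time-zero plates were TCA-fixed. Exposure was 48 h, then TCA fixation and sulforhodamine B staining for 10 min, acetic acid washes, 10 mM trizma solubilization and A515. % inhibition = 100 − % activity, where 100% is the DMSO-solvent control.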"}, "TK-10": {"test_system": "TK-10", "assay": "Growth inhibition of human TK10 cells at 10 uM after 48 hrs by sulforhodamine B assay relative to control", "details": "TK-10, 48 h, read-out: GI", "outline": "as §1"}, "SN12C": {"test_system": "SN12C", "assay": "Growth inhibition of human SN12C cells at 10 uM after 48 hrs by sulforhodamine B assay relative to control", "details": "read-out: GI"}, "786-0": {"test_system": "786-0", "assay": "Growth inhibition of human 786-0 cells at 10 uM after 48 hrs by sulforhodamine B assay relative to control", "details": "786-0, 48 h, read-out: GI"}, "[1]": {"assay": "Growth inhibition of human […] cells at 10 uM after 48 hrs by sulforhodamine B assay relative to control", "details": "read-out: GI"}, "K562": {"test_system": "K562", "assay": "Growth inhibition of human K562 cells at 10 uM after 48 hrs by sulforhodamine B assay relative to control", "details": "K562, 48 h, read-out: GI"}, "HL-60(TB)": {"test_system": "HL-60(TB)", "assay": "Growth inhibition of human HL-60(TB) cells at 10 uM after 48 hrs by sulforhodamine B assay relative to control", "details": "HL-60, 48 h, read-out: GI", "outline": "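Part of a 60-cell-line panel screen at a single concentration. Cells were plated at 5000–40,000 cells/well according to doubling time and pre-incubated 24 h at 37 °C, 5% CO₂, with time-zero plates fixed. Drug exposure ran 48 h. Plates were stained with SRB, rinsed with 1% acetic acid, dye dissolved in 10 mM trizma base, read at 515 nm. % inhibition = 100 − % activity versus DMSO-only wells; 100–200% denotes lethality.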"}, "CCRF-CEM": {"test_system": "CCRF-CEM", "assay": "Growth inhibition of human CCRF-CEM cells at 10 uM after 48 hrs by sulforhodamine B assay relative to control", "details": "read-out: GI"}, "OVCAR-8": {"test_system": "OVCAR-8", "assay": "Growth inhibition of human OVCAR8 cells at 10 uM after 48 hrs by sulforhodamine B assay relative to control", "details": "OVCAR-8, 48 h, read-out: GI"}, "OVCAR-5": {"test_system": "OVCAR-5", "assay": "Growth inhibition of human OVCAR5 cells at 10 uM after 48 hrs by sulforhodamine B assay relative to control", "details": "OVCAR-5, 48 h, read-out: GI"}, "OVCAR-4": {"test_system": "OVCAR-4", "assay": "Growth inhibition of human OVCAR4 cells at 10 uM after 48 hrs by sulforhodamine B assay relative to control", "details": "OVCAR-4, 48 h, read-out: GI"}, "IGROV-1": {"test_system": "IGROV-1", "assay": "Growth inhibition of human IGROV1 cells at 10 uM after 48 hrs by sulforhodamine B assay relative to control", "details": "IGROV-1, 48 h, read-out: GI"}, "T47D": {"test_system": "T47D", "assay": "Growth inhibition of human T47D cells at 10 uM after 48 hrs by sulforhodamine B assay relative to control", "details": "read-out: GI", "outline": "as §1"}, "NCI/ADR-RES": {"test_system": "NCI/ADR-RES", "assay": "Growth inhibition of human NCI/ADR-RES cells at 10 uM after 48 hrs by sulforhodamine B assay relative to control", "details": "read-out: GI"}, "MDA-MB-231": {"test_system": "MDA-MB-231", "assay": "Growth inhibition of human MDA-MB-231 cells at 10 uM after 48 hrs by sulforhodamine B assay relative to control", "details": "MDA-MB-231, 48 h, read-out: GI"}, "MCF7": {"test_system": "MCF7", "assay": "Growth inhibition of human MCF7 cells at 10 uM after 48 hrs by sulforhodamine B assay relative to control", "details": "MCF7, 48 h, read-out: GI"}, "[2]": {"assay": "Growth inhibition of human Hs 578T cells at 10 uM after 48 hrs by sulforhodamine B assay relative to control", "details": "read-out: GI"}, "BT-549": {"test_system": "BT-549", "assay": "Growth inhibition of human BT549 cells at 10 uM after 48 hrs by sulforhodamine B assay relative to control", "details": "BT-549, 48 h, read-out: GI"}, "HT-29": {"test_system": "HT-29", "assay": "Growth inhibition of human HT-29 cells at 10 uM after 48 hrs by sulforhodamine B assay relative to control", "details": "HT-29, 48 h, read-out: GI"}, "HCT-15": {"test_system": "HCT-15", "assay": "Growth inhibition of human HCT15 cells at 10 uM after 48 hrs by sulforhodamine B assay relative to control", "details": "HCT-15, 48 h, read-out: GI"}, "COLO 205": {"test_system": "COLO 205", "assay": "Growth inhibition of human COLO205 cells at 10 uM after 48 hrs by sulforhodamine B assay relative to control", "details": "COLO 205, 48 h, read-out: GI"}, "NCI-H522": {"test_system": "NCI-H522", "assay": "Growth inhibition of human NCI-H522 cells at 10 uM after 48 hrs by sulforhodamine B assay relative to control", "details": "NCI-H522, 48 h, read-out: GI"}, "NCI-H23": {"test_system": "NCI-H23", "assay": "Growth inhibition of human NCI-H23 cells at 10 uM after 48 hrs by sulforhodamine B assay relative to control", "details": "NCI-H23, 48 h, read-out: GI"}, "NCI-H226": {"test_system": "NCI-H226", "assay": "Growth inhibition of human NCI-H226 cells at 10 uM after 48 hrs by sulforhodamine B assay relative to control", "details": "NCI-H226, 48 h, read-out: GI"}, "HOP-92": {"test_system": "HOP-92", "assay": "Growth inhibition of human HOP92 cells at 10 uM after 48 hrs by sulforhodamine B assay relative to control", "details": "HOP-92, 48 h, read-out: GI"}, "EKVX": {"test_system": "EKVX", "assay": "Growth inhibition of human EKVX cells at 10 uM after 48 hrs by sulforhodamine B assay relative to control", "details": "read-out: GI"}, "SF-268": {"test_system": "SF-268", "assay": "Growth inhibition of human SF268 cells at 10 uM after 48 hrs by sulforhodamine B assay relative to control", "details": "SF-268, 48 h, read-out: GI"}, "SF-539": {"test_system": "SF-539", "assay": "Growth inhibition of human SF539 cells at 10 uM after 48 hrs by sulforhodamine B assay relative to control", "details": "SF-539, 48 h, read-out: GI"}, "SNB-19": {"test_system": "SNB-19", "assay": "Growth inhibition of human SNB19 cells at 10 uM after 48 hrs by sulforhodamine B assay relative to control", "details": "SNB-19, 48 h, read-out: GI"}, "SNB-75": {"test_system": "SNB-75", "assay": "Growth inhibition of human SNB75 cells at 10 uM after 48 hrs by sulforhodamine B assay relative to control", "details": "SNB-75, 48 h, read-out: GI"}, "UACC-62": {"test_system": "UACC-62", "assay": "Growth inhibition of human UACC62 cells at 10 uM after 48 hrs by sulforhodamine B assay relative to control", "details": "UACC-62, 48 h, read-out: GI", "outline": "as §1"}}}
{"smiles": "CN(C)c1ccc(/C=C2\\NC(=O)N(S(=O)(=O)c3ccc(Cl)cc3)C2=O)cc1", "values": [{"measurement": "inhibition of growth at 10 µM", "setting": "M14", "value": 200, "unit": "%"}, {"measurement": "inhibition of growth at 10 µM", "setting": "LOX IMVI", "value": 6.44, "unit": "%"}, {"measurement": "inhibition of growth at 10 µM", "setting": "UO-31", "value": 5.5, "unit": "%"}, {"measurement": "inhibition of growth at 10 µM", "setting": "TK-10", "value": -33.4, "unit": "%"}, {"measurement": "inhibition of growth at 10 µM", "setting": "SN12C", "value": 0.04, "unit": "%"}, {"measurement": "inhibition of growth at 10 µM", "setting": "786-0", "value": -0.44, "unit": "%"}, {"measurement": "inhibition of growth at 10 µM", "setting": "[1]", "value": -6.72, "unit": "%"}, {"measurement": "inhibition of growth at 10 µM", "setting": "K562", "value": 8.89, "unit": "%"}, {"measurement": "inhibition of growth at 10 µM", "setting": "HL-60(TB)", "value": 4.85, "unit": "%"}, {"measurement": "inhibition of growth at 10 µM", "setting": "CCRF-CEM", "value": 2.95, "unit": "%"}, {"measurement": "inhibition of growth at 10 µM", "setting": "OVCAR-8", "value": -8.63, "unit": "%"}, {"measurement": "inhibition of growth at 10 µM", "setting": "OVCAR-5", "value": -4.44, "unit": "%"}, {"measurement": "inhibition of growth at 10 µM", "setting": "OVCAR-4", "value": 7.93, "unit": "%"}, {"measurement": "inhibition of growth at 10 µM", "setting": "IGROV-1", "value": 97.9, "unit": "%"}, {"measurement": "inhibition of growth at 10 µM", "setting": "T47D", "value": -9.29, "unit": "%"}, {"measurement": "inhibition of growth at 10 µM", "setting": "NCI/ADR-RES", "value": -6.33, "unit": "%"}, {"measurement": "inhibition of growth at 10 µM", "setting": "MDA-MB-231", "value": -2.18, "unit": "%"}, {"measurement": "inhibition of growth at 10 µM", "setting": "MCF7", "value": -6.37, "unit": "%"}, {"measurement": "inhibition of growth at 10 µM", "setting": "[2]", "value": 14.1, "unit": "%"}, {"measurement": "inhibition of growth at 10 µM", "setting": "BT-549", "value": 4.63, "unit": "%"}, {"measurement": "inhibition of growth at 10 µM", "setting": "HT-29", "value": -2.64, "unit": "%"}, {"measurement": "inhibition of growth at 10 µM", "setting": "HCT-15", "value": 1.55, "unit": "%"}, {"measurement": "inhibition of growth at 10 µM", "setting": "COLO 205", "value": -14.7, "unit": "%"}, {"measurement": "inhibition of growth at 10 µM", "setting": "NCI-H522", "value": 9.78, "unit": "%"}, {"measurement": "inhibition of growth at 10 µM", "setting": "NCI-H23", "value": -1.8, "unit": "%"}, {"measurement": "inhibition of growth at 10 µM", "setting": "NCI-H226", "value": -9.94, "unit": "%"}, {"measurement": "inhibition of growth at 10 µM", "setting": "HOP-92", "value": 11.2, "unit": "%"}, {"measurement": "inhibition of growth at 10 µM", "setting": "EKVX", "value": 14.7, "unit": "%"}, {"measurement": "inhibition of growth at 10 µM", "setting": "SF-268", "value": -21.6, "unit": "%"}, {"measurement": "inhibition of growth at 10 µM", "setting": "SF-539", "value": -0.9, "unit": "%"}, {"measurement": "inhibition of growth at 10 µM", "setting": "SNB-19", "value": -6.78, "unit": "%"}, {"measurement": "inhibition of growth at 10 µM", "setting": "SNB-75", "value": -5.55, "unit": "%"}, {"measurement": "inhibition of growth at 10 µM", "setting": "UACC-62", "value": 3.93, "unit": "%"}]}
